In the library only some 2.6% were active in any assay of this set; here they are far more common.
PRMT1 FP inh: PRMT1 (human) inhibition, primary screen | recombinant PRMT1, activity-based probe fluorescence polarization | inhibition, % at 2.79 µM | hit rate 1.3% among 370,000;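 active = inhibition above about 21% made by adding two undisclosed values, limit read from the data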
ABHD4 inh: inhibitors of mouse ABHD4. purified mABHD4, FP-Rh probe fluorescence polarization. inhibition, % at 8.92 µM. hit rate 0.54% among 370,000;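 active = inhibition exceeding the mean over every tested compound plus 3 SD, cut at about 30% in these data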
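Test system: mABHD4 protein; Read-out basis: % inhibition; Incubation: 45 min + 60 min at 25 °C; Repeats: single replicate; Technique: fluorescence polarization with parallel and perpendicular emission, 525/598 nm; Compound: 8.92 µM, single dose; Benchmarks: full inhibition S159A mutant plus DMSO, zero as sample-well median.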
SIAE primary: blocks human sialic acid acetylesterase. SIAE FP-Rh probe binding, fluorescence polarization. inhibition, % at 9.66 µM. Q9HAT2. hit rate 0.69% among 370,000;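 active = inhibition above a cutoff: mean of compounds within the control limits plus 3 SD of those, cut at about 17% in these data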
Target sequence (Q9HAT2 whole entry, looked up): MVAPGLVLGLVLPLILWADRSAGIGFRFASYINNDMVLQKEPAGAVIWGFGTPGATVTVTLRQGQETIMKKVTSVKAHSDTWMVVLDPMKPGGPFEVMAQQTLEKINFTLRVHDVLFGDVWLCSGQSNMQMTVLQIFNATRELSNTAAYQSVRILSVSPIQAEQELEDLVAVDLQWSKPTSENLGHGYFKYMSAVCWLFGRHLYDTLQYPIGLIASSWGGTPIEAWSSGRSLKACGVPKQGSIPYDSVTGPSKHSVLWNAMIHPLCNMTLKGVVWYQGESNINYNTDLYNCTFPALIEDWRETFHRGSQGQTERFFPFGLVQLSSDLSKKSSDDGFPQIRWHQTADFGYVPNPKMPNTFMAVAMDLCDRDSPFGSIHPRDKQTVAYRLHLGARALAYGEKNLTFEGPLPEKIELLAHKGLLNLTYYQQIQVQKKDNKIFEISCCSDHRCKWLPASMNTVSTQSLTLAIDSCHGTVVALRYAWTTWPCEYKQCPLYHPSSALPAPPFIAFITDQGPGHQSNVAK
HTRA1 inhibitor: HTRA1 (human) protease inhibition | Q92743 | recombinant HTRA1, FP-rhodamine activity-based probe, fluorescence polarization | inhibition, % at 5.96 µM | hit rate 0.5% among 340,000; in the data active = inhibition above about 36%
TCR-CD3 inh: human TCR-CD3 binding inhibition. TAMRA-labeled TCR probe fluorescence, biochemical. inhibition, % at 9.4 µM. hit rate 0.37% among 360,000. AID 651800;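 note: recombinant mutant TCR 2C K166C tagged with TAMRA read by polarization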
BSA probe FL: interferes with TAMRA-BSA probe, flagging TCR-CD3 hits; shares compounds with TCR-CD3 inh; inhibition, % at 9.4 µM; TAMRA-labeled BSA probe fluorescence counterscreen; hit rate 10% among 1,200; in the data active = inhibition above about 23%
TCR-CD3 inh conf: confirmation of human TCR-CD3 interaction inhibitors; shares compounds with TCR-CD3 inh; TAMRA-labeled TCR probe fluorescence binding assay; inhibition, % at 9.4 µM; hit rate 48% among 1,200
Numbers stand for hits; – = inactive; · = no result shown. Cut-off read from the data, not from the text of the source, unless noted: active = inhibition above about 19%; inactive = the rest.

SMILES	PRMT1 FP inh	ABHD4 inh	SIAE primary	HTRA1 inhibitor	TCR-CD3 inh	BSA probe FL	TCR-CD3 inh conf
COCCCn1c(=N)c(C(N)=S)cc2c(=O)n3cccc(C)c3nc21	–	–	–	–	27.8	–	–
CS(=O)(=O)N(CCCC(=O)N1CCCCCC1)c1cccc(Cl)c1	–	–	–	–	–	·	·
O=C(NC(=S)NNC(=O)c1cccs1)c1ccccc1	–	–	–	–	22	–	25
O=C(Nc1ccc2c(c1)CCCN2C(=O)c1ccccc1)c1ccccc1	–	–	–	–	–	·	·
CC(C)(C)C(=O)Nc1ccc(C(=O)N/N=C/c2ccccc2OC(=O)c2ccccc2)cc1	–	–	–	–	–	·	·
CCOc1cc(/C=N\NC(=O)c2ccc(NC(=O)C(C)(C)C)cc2)ccc1OC(=O)c1cccc(C)c1	–	–	–	–	62.1	36.0	82.3
c1coc(-c2nnc(-c3ccco3)nn2)c1	46	–	–	–	28	–	–
CCOC(=O)c1ccc(N/C=C\C(=O)c2cccc(OC)c2)cc1	–	–	–	–	–	·	·
Cc1ccc(Cc2c(-c3cccc(Br)c3)nc3ccc(Cl)cn23)cc1	–	–	–	·	–	·	·
COc1ccccc1-c1nnc(SCC(=O)Nc2ccc3[nH]c(=O)[nH]c3c2)n1N	–	–	–	–	–	·	·
O=C(CCC(=O)N/N=C/c1cc(Cl)cc(Cl)c1O)NCc1ccccc1	–	–	–	–	21	–	23
Cc1ccc(NC(=O)Nc2ccccc2)cc1[N+](=O)[O-]	–	–	–	–	–	·	·
COC1(OC)C(/C=C/c2ccc(Cl)cc2)C(C#N)(C#N)C1(OC)OC (stereo unspecified)	–	–	–	–	20.9	–	–
S=c1[nH]nc(-c2cc(-c3ccccn3)nc3ccccc23)o1	–	–	–	–	33	–	–
Cc1ccc2c(c1)c1c(n2CC(O)Cn2ccnc2C)C(=O)CCC1 (stereo unspecified)	–	–	–	–	–	·	·
N#CCC(=O)Nc1ccc(C(=O)OCC(=O)NC2CCCc3ccccc32)cc1 (stereo unspecified)	–	–	–	–	19.6	–	–
O=C(O)C(=Cc1ccc([N+](=O)[O-])cc1)c1ccccc1	–	–	–	·	–	·	·
COc1ccc(C(=O)NNC(=S)NC(=O)c2ccc(Br)o2)cc1OC	–	–	–	–	20	–	25
COCCCNC(=S)N/N=C/c1ccc(O)cc1O	–	–	–	·	20.4	–	–
CCOC(=O)Cc1ccc(Nc2nc(NCc3ccccc3)nc3ccsc23)cc1	–	–	–	·	–	·	·
Cc1cccc(C(=O)Oc2ccccc2/C=N/NC(=O)c2ccc(NC(=O)C(C)(C)C)cc2)c1	–	–	–	–	23.7	–	43.4
O=c1c(OC2OC(CO)C(O)C(O)C2OC2OC(CO)C(O)C(O)C2O)c(-c2ccc(O)cc2)oc2cc(O)cc(O)c12 (stereo unspecified)	–	–	–	–	22.9	–	–
CC(C)(C)C(=O)Nc1ccc(C(=O)N/N=C/c2ccccc2OC(=O)c2ccc(Cl)cc2)cc1	–	–	–	–	25.5	24.8	42.9
CCOc1ccc(/C=N/O)cc1	–	–	–	–	–	·	·
Cc1nn(-c2ccccc2)c(Cl)c1C(=O)NCC(C)c1ccccc1 (stereo unspecified)	–	–	–	–	130	–	–
SMILES	PRMT1 FP inh	ABHD4 inh	SIAE primary	HTRA1 inhibitor	TCR-CD3 inh	BSA probe FL	TCR-CD3 inh conf
CCc1cc2c(nc1CC)CCCN2S(=O)(=O)c1ccc(F)cc1	–	–	–	·	–	·	·
O=C(NCCc1cccc(Cl)c1)c1ccc(Cl)c([N+](=O)[O-])c1	–	–	–	–	30.4	–	–
O=C(N/N=C/c1cccc([N+](=O)[O-])c1)c1ccc(COc2ccccc2-c2ccccc2)cc1	–	–	–	–	50	–	50
Cc1ccc(S(=O)(=O)c2c(N)n(CCN3CCOCC3)c3nc4ccccc4nc23)cc1C	–	–	–	–	–	·	·
Cc1ccc(CNC(=O)C2CCN(S(=O)(=O)c3cccs3)CC2)cc1	–	–	–	–	–	·	·
COc1ccc(N=Nc2cc(-c3ccccc3)ccc2O)cc1	–	–	–	–	–	·	·
CCOC(=O)C1=CCN(S(=O)(=O)c2ccc(C)cc2)C1c1ccccc1 (stereo unspecified)	–	–	–	·	–	·	·
COc1ccc(CCNC(=O)COC(=O)Cn2cnc3c2c(=O)n(C)c(=O)n3C)cc1	–	–	–	–	–	·	·
Cc1ccc(C)c(N(CC(=O)Nc2ccc(-c3nc4ccc(C)cc4s3)cc2)S(C)(=O)=O)c1	–	–	–	–	19.8	–	–
O=C1NC(=O)C(c2ccc(Cl)cc2Cl)N1 (stereo unspecified)	–	–	–	–	–	·	·
Cc1ccc(OCCC(=O)OC(C)C(=O)NC2CC2)cc1 (stereo unspecified)	–	–	–	–	–	·	·
O=C(NCC(=O)N1CCN(c2ccccn2)CC1)c1ccc(Br)o1	–	–	–	–	–	·	·
Cn1c(=O)c(C(=O)NNC(=O)c2cccc(Cl)c2)c(O)c2ccccc21	–	–	–	–	22	–	–
O=C(c1cccc(S(=O)(=O)Nc2ccc(F)cc2)c1)N1CCOCC1	–	–	–	–	–	·	·
Cc1ccc2nc(-c3cccc(Br)c3)c(Cc3ccccc3)n2c1	–	–	–	·	114.2	–	–
COC(=O)CCN(C(=O)c1ccc(N2CCCCC2)c([N+](=O)[O-])c1)c1ccccn1	–	–	–	–	77	–	–
Cc1ccccc1CN1CCN(C(=O)[C@H]2O[C@@H](n3ccc(=O)[nH]c3=O)[C@H](O)[C@@H]2O)CC1	–	–	–	·	–	·	·
COc1ccc(CCNC(=O)COC(=O)CSc2ccc([N+](=O)[O-])cc2)cc1OC	–	–	–	–	–	·	·
CC(C)(C)OC(=O)N1CCC2CCN(S(=O)(=O)c3ccccc3)CC21 (stereo unspecified)	–	–	–	·	–	·	·
O=C(NNC(=O)c1ccc2ccccc2c1O)c1ccccc1Cl	–	–	–	–	29	–	35
CCOC(=O)c1ccc(NC(=O)CSc2nnc(-c3cc(-c4ccccc4)n[nH]3)n2N)cc1	–	–	–	·	·	·	·
O=C(CCc1ccc(S(=O)(=O)N2CCOCC2)cc1)Nc1cc(Cl)ccc1N1CCOCC1	–	–	–	–	21	–	–
O=C(c1ccc(Br)cc1)N1CCN(Cc2ccccc2)CC1	–	–	–	–	–	·	·
CN=c1c([N+](=O)[O-])nn(-c2ccc3c(c2)OCCO3)n1O	–	–	–	–	64	–	–
Oc1ccc(-c2nc3ccccc3s2)c(O)c1	–	–	–	–	–	·	·
O=C(NCC1CCCCC1)c1ccc(F)c(S(=O)(=O)N2CCOCC2)c1	–	–	–	–	–	·	·
COc1ccccc1NC(=O)c1c(Nc2ccccc2C)sc(C(=O)Nc2cccc(Cl)c2)c1N	–	–	–	–	21	–	–

Screening data from PubChem.
